{"data": "Published values from different studies", "HTR2A": "5-hydroxytryptamine receptor 2A (HTR2A, Homo sapiens, UniProt P28223)", "SIGMAR1": "Sigma non-opioid intracellular receptor 1 (SIGMAR1, Homo sapiens, UniProt Q99720)", "PPO3": "PPO3 (Agaricus bisporus, UniProt C7FF04)", "OPRK1": "Kappa-type opioid receptor (OPRK1, Homo sapiens, UniProt P41145)", "note": "Lines come from different studies, so protocols differ."}
{"Compound": "CC[C@H](C)[C@H](NC(=O)[C@H](CCC(=O)O)NC(=O)[C@H](CC(=O)O)NC(=O)CNC(=O)[C@H](CC(C)C)NC(=O)[C@H](CCCNC(=N)N)NC(=O)[C@H](CCCNC(=N)N)NC(=O)[C@H](CC(C)C)NC(=O)CNC(=O)[C@H](CCC(N)=O)NC(=O)[C@@H](NC(=O)[C@H](CCSC)NC(=O)[C@H](Cc1c[nH]c2ccccc12)NC(=O)[C@@H](NC(=O)[C@H](CCC(=O)O)NC(=O)[C@@H]1CCCN1C(=O)[C@H](CCCNC(=N)N)NC(C)=O)[C@@H](C)CC)[C@@H](C)O)C(=O)N[C@@H](CC(N)=O)C(=O)N[C@@H](C)C(=O)N[C@@H](Cc1ccc(O)cc1)C(=O)N[C@@H](Cc1ccc(O)cc1)C(=O)N[C@@H](C)C(=O)N[C@@H](CCCNC(=N)N)C(N)=O", "target": "Bcl-2-like protein 1 (BCL2L1, Homo sapiens, UniProt Q07817)", "effect on": "ligand displacement", "technique": "FP", "Ki [µM]": 2.4}
{"Compound": "Cc1nc2n(c(=O)c1CCNCCc1c[nH]c3ccccc13)CCCC2", "target": "HTR2A", "effect on": "ligand displacement", "technique": "radioligand", "notes": "cell membranes", "Ki [µM]": "> 10"}
{"Compound": "CCCn1nc(C(=O)N2CCCCC2)c2c1CCC(N1CCc3ccccc3C1)C2 (stereo not drawn)", "target": "SIGMAR1", "effect on": "ligand displacement", "technique": "radioligand", "Ki [µM]": "> 10"}
{"Compound": "Nc1nc(N)c(N=Nc2ccccc2[N+](=O)[O-])c(Cl)n1", "target": "PPO3", "effect on": "enzyme activity", "mode": "inhibitor", "Ki [µM]": 3.6}
{"Compound": "C[C@@H]1Cc2ccccc2N1C(=O)NCCCCN(C)[C@@H]1Cc2cccc3[nH]c(=O)n(c23)C1", "target": "HTR2A", "effect on": "ligand displacement", "technique": "radioligand", "Ki [µM]": 2.71}
{"Compound": "CCCc1ccc(CCc2ccc(-c3noc([C@@H]4CCCN4C(=N)N)n3)cc2C(F)(F)F)cc1", "target": "Sphingosine kinase 1 (SPHK1, Homo sapiens, UniProt Q9NYA1)", "effect on": "enzyme activity", "mode": "inhibitor", "Ki [µM]": 17}
{"Compound": "Cc1ccc(C(C)C)cc1NC(=O)COC(=O)c1ccc(O)cc1O", "target": "PPO3", "effect on": "enzyme activity", "mode": "inhibitor", "Ki [µM]": 0.188}
{"Compound": "O[C@@H]1[C@H](O)[C@@H]2C[C@@H]2[C@H]1n1cnc2c(NCCc3ccccc3)nc(C#Cc3ccccc3Cl)nc21", "target": "OPRK1", "effect on": "cell-free assay", "Ki [µM]": "> 10"}
{"Compound": "COc1ccccc1N1CCN(CCCCNC(=O)c2cc3cc(OCCOCCOCCF)ccc3[nH]2)CC1", "target": "SIGMAR1", "effect on": "cell-free assay", "Ki [µM]": "> 10"}
{"Compound": "CCCn1nc(C(=O)N2CCCCC2)c2c1CCC(N1CCC(c3ccncc3)CC1)C2 (stereo not drawn)", "target": "SIGMAR1", "effect on": "ligand displacement", "technique": "radioligand", "Ki [µM]": "> 10"}
{"Compound": "CNC(=O)[C@@]12C[C@@H]1[C@@H](n1ccc3c(NC)ncnc31)[C@H](O)[C@@H]2O", "target": "OPRK1", "effect on": "cell-free assay", "Ki [µM]": "> 10"}
{"Compound": "O=C1NC(=O)C(c2ccccc2)(c2ccc(OCCCN3CCCCC3)cc2)N1 (stereo not drawn)", "target": "Histamine H4 receptor (HRH4, Homo sapiens, UniProt Q9H3N8)", "effect on": "ligand displacement", "technique": "radioligand", "notes": "cell membranes", "Ki [µM]": "> 100"}
{"Compound": "CNC(=O)[C@@]12C[C@@H]1[C@@H](n1cnc3c(NC)nc(C#Cc4ccc(F)c(F)c4)nc31)[C@H](O)[C@@H]2O", "target": "OPRK1", "effect on": "cell-free assay", "Ki [µM]": "> 10"}
{"Compound": "Nc1nc(N)c(N=Nc2ccc([N+](=O)[O-])cc2)c(Cl)n1", "target": "PPO3", "effect on": "enzyme activity", "mode": "inhibitor", "Ki [µM]": 6.56}
{"Compound": "CNC(=O)[C@@]12C[C@@H]1[C@@H](n1cnc3c(NCc4cccc(Cl)c4)nc(C#Cc4ccccc4Cl)nc31)[C@H](O)[C@@H]2O", "target": "OPRK1", "effect on": "cell-free assay", "Ki [µM]": "> 10"}
{"Compound": "CCNC(=O)[C@H]1O[C@@H](n2cnc3c(N)nc(NN=CC4CCC=CO4)nc32)[C@H](O)[C@@H]1O (stereo partly drawn)", "target": "Adenosine receptor A2a (ADORA2A, Homo sapiens, UniProt P29274)", "effect on": "ligand displacement", "technique": "radioligand", "Ki [µM]": 0.00664}
{"Compound": "CNC(=O)[C@@]12C[C@@H]1[C@@H](n1cnc3c(NCCC(F)(F)F)nc(C#Cc4ccc(Cl)s4)nc31)[C@H](O)[C@@H]2O", "target": "OPRK1", "effect on": "cell-free assay", "Ki [µM]": "> 10"}
{"Compound": "CCCc1nc2c(C)cc(-c3nc4ccccc4n3C)cc2n1Cc1ccc(-c2ccccc2C(=O)O)cc1", "target": "Hepatic sodium/bile acid cotransporter (SLC10A1, Homo sapiens, UniProt Q14973)", "effect on": "transporter uptake", "mode": "inhibitor", "Ki [µM]": 60}
